The results in this text go back to ChEMBL document CHEMBL4359917, “Design, synthesis, and biological evaluation of novel benzodiazepine derivatives as anticancer agents through inhibition of tubulin polymerization in vitro and in vivo” (Eur J Med Chem, 2019).

Data set [1] deals with A549. Nature of the data set: Antitumour activity against human A549 cells xenografted in BALB/c nude mouse assessed as tumour volume at 30 mg/kg, ip administered every other day measured at day 26 by electronic caliper method (reference value: 2006.37 mm3). Type of data set: functional. Background: A xenograft is tissue or cells of one species grown in another, often human tumour cells in immunodeficient mice.

For data set [2], the system named is A549. Nature of the data set: Antitumour activity against human A549 cells xenografted in BALB/c nude mouse assessed as tumour growth inhibition at 30 mg/kg, ip administered every other day measured at day 26 by electronic caliper method relative to control. It counts as functional. The following applies: 624 h, read-out: GI.
For data set [3], the system named is A549. Briefly: Antitumour activity against human A549 cells xenografted in BALB/c nude mouse assessed as tumour weight at 30 mg/kg, ip administered every other day measured at day 26 by electronic caliper method (reference value: 1.894 g). Type of data set: functional.
The next data set deals with HepG2. Nature of the data set: Antiproliferative activity against human HepG2 cells assessed as cell growth inhibition measured after 48 hrs by MTT assay. Type of data set: functional, cell-based. The conditions noted are these: HepG2, 48 h. In short, it runs like this: (§1)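 Cancer cell lines exposed to compounds for 48 h; viability read by MTT assay. IC50 reported as mean ± SD from at least three independent experiments.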

A further data set relates to HCT-116. Nature of the data set: Antiproliferative activity against human HCT116 cells assessed as cell growth inhibition measured after 48 hrs by MTT assay. Type of data set: functional, cell-based. The following applies: HCT-116, 48 h. The method, boiled down:
as §1
(In general: Tetrazolium assays rely on reduction of a dye to a coloured formazan, in cell work by metabolically active cells.)

The next data set relates to MDA-MB-231. Nature of the data set: Antiproliferative activity against human MDA-MB-231 cells assessed as cell growth inhibition measured after 48 hrs by MTT assay. The conditions noted are these: MDA-MB-231, 48 h. Type of data set: functional, cell-based. In short, it runs like this: as §1
In the next data set the test system is HeLa. Nature of the data set: Antiproliferative activity against human HeLa cells assessed as cell growth inhibition measured after 48 hrs by MTT assay. Type of data set: functional, cell-based. The method, boiled down:
as §1

For data set [4], the system named is A549. Nature of the data set: Antiproliferative activity against human A549 cells assessed as cell growth inhibition measured after 48 hrs by MTT assay. Type of data set: functional, cell-based. The following applies: A549, 48 h. The method, boiled down:
as §1

Data set [5] is described as follows: Toxicity in BALB/c nude mouse xenografted with human A549 cells assessed as effect on body weight at 30 mg/kg, ip administered every other day measured for 26 days. It counts as organism-based. The following applies: in vivo, 624 h.
The nature of data set [6]: Solubility of compound in water. It counts as physicochemical. The following applies: buffer.
Data set [7] can be described thus: Metabolic stability in Sprague-Dawley rat liver microsomes assessed as parent compound remaining after 90 mins in presence of NADPH by HPLC-UV-MS analysis. It counts as ADME, Microsome. The conditions noted are these: read-out: Stability. The method, boiled down: (§2)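 Compound incubated with rat liver microsomes in buffer containing an NADPH regenerating system. Percentage of parent remaining was determined at time points up to 180 min, and half-life was derived.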
On the technique in general: Liver microsomes are vesicles of endoplasmic reticulum, rich in cytochrome P450 enzymes.

A short description of data set [8]: Half-life in Sprague-Dawley rat liver microsomes in presence of NADPH by HPLC-UV-MS analysis. Type of data set: ADME, Microsome. The method, boiled down:
as §2

The nature of data set [9]: Metabolic stability in Sprague-Dawley rat liver microsomes assessed as parent compound remaining after 150 mins in presence of NADPH by HPLC-UV-MS analysis. It counts as ADME, Microsome. The method, boiled down: as §2
A short description of data set [10]: Metabolic stability in Sprague-Dawley rat liver microsomes assessed as parent compound remaining after 60 mins in presence of NADPH by HPLC-UV-MS analysis. It counts as ADME, Microsome. The conditions noted are these: read-out: Stability. In short, it runs like this: as §2
Data set [11] is described as follows: Metabolic stability in Sprague-Dawley rat liver microsomes assessed as parent compound remaining after 30 mins in presence of NADPH by HPLC-UV-MS analysis. Type of data set: ADME, Microsome. The conditions noted are these: read-out: Stability. In short, it runs like this:
as §2

Data set [12] in a line: Metabolic stability in Sprague-Dawley rat liver microsomes assessed as parent compound remaining after 120 mins in presence of NADPH by HPLC-UV-MS analysis. It counts as ADME, Microsome. The conditions noted are these: read-out: Stability. The method, boiled down:
as §2

A short description of a further data set: in vitro. The conditions noted are these: Sprague-Dawley, rat, liver microsomes.

For the molecule `COc1cc(C2=NCC(=O)Nc3c2ccc(OC)c3OP(=O)([O-])[O-])cc(OC)c1OC.[Na+].[Na+]`, the values for the Activity in the data set with A549 [1] and in the data set with A549 [3] were 408.17 mm3 and 0.415 g, respectively. Besides, the inhibition in vivo at 30 mg/kg in the data set with A549 [2] is 77.7%.

As a reminder, the IC50 is the concentration that gives 50% inhibition. Take `COc1cc(-c2cc(=O)[nH]c3c(O)c(OC)ccc23)cc(SC)c1OC`: the concentration for half-maximal inhibition (IC50) with HepG2 stood at 51.7 nM; in the data set on HCT-116, 28.8 nM; in the data set with MDA-MB-231, 70 nM; in the data set on HeLa it was 35.5 nM; with A549 [4], 61.8 nM.

With `COc1cc(C2=NCC(=O)Nc3c2ccc(OC)c3OP(=O)([O-])[O-])cc(SC)c1OC.[Na+].[Na+]`, the figures for the Activity (with A549 [1]; in data set [5]; with A549 [3]) were 369.25 mm3, “Non-Toxic” and 0.373 g, respectively. In the data set with A549 [2], the inhibition in vivo at 30 mg/kg is 79.3%. In addition, the solubility entry in [6] was “Soluble”.

As for `COc1ccc2c(c1O)NC(=O)C(C)N=C2c1cc(OC)c(OC)c(SC)c1` (centres undefined), the IC50 in the data set with HepG2 came to 295 nM; in the data set with HCT-116, 89 nM; with MDA-MB-231 it was 295 nM; in the data set on HeLa, 1070 nM; in the data set on A549 [4] it was 93 nM.

As for `COc1cc(-c2c(C)c(=O)[nH]c3c(O)c(OC)ccc23)cc(SC)c1OC`, the IC50 in the data set on HepG2 was determined as 303 nM; with HCT-116, 229 nM; in the data set on MDA-MB-231 it was 133 nM; in the data set on HeLa, 158 nM; with A549 [4], 86 nM.

For `COc1ccc2c(c1O)NC(=O)CN=C2c1cc(OC)c(OC)c(N(C)C)c1`, the IC50 in the data set on HepG2 was found to be 52 nM; in the data set on HCT-116 it was 53 nM; in the data set on MDA-MB-231, 91 nM; in the data set with HeLa it was 54.9 nM; in the data set with A549 [4], 66.2 nM.

Regarding `COc1ccc2c(c1O)NC(=O)CN=C2c1cc2c(c(OC)c1)OC(C)(C)C=C2`, the IC50 in the data set with HepG2 was determined as 30.5 nM; in the data set on HCT-116 it was 13.9 nM; in the data set with MDA-MB-231, 69 nM; in the data set with HeLa it was 34.7 nM; in the data set with A549 [4] it was 56.2 nM.

Consider `COc1ccc2c(c1O)NC(=O)CN=C2c1cc(OC)c(OC)c(SC)c1`, for which the IC50 was determined as 14.2 nM in the data set on HepG2; 10.8 nM with HCT-116; 24.7 nM in the data set on MDA-MB-231; 16.5 nM with HeLa; 18.7 nM with A549 [4].

With `COc1cc(C2=NCC(=O)Nc3c2ccc(OC)c3OP(=O)([O-])[O-])cc([Se]C)c1OC.[Na+].[Na+]`, the Activity in the data set with A549 [1] is reported as 215.2 mm3; in data set [5], “Non-Toxic”; with A549 [3] it was 0.201 g. In addition, the inhibition in vivo at 30 mg/kg in the data set with A549 [2] was 89.3%. In addition, in data set [6], the solubility result is “Soluble”.

What is called half-life is how long it takes for the measured level to halve. Consider `COc1ccc(/C=C\c2cc(OC)c(OC)c(OC)c2)cc1O` [COMBRETASTATIN A4], for which, in [7], the remaining at 1.5 h is 21.6%. Besides, the half-life in data set [8] was less than 1 h. The Stability entry in data set [9] (microsomes, 2.5 h) is on record as “Unstable”. In addition, the remaining at 1 h in data set [10] was found to be 36.4%. Moreover, the remaining at 0.5 h in data set [11] came to 66.3%. In data set [12], the remaining at 2 h stood at 17.9%.

As to `COc1ccc2c(c1O)NC(=O)CN=C2c1cc(OC)c(OC)c(OC)c1`, the remaining at 1.5 h in [7] was found to be 76.2%. The remaining at 3 h in “in vitro” was 49.9%. In addition, the half-life in data set [8] was determined as 2.62 h. Also, the remaining at 2.5 h in data set [9] (Sprague-Dawley, liver microsomes, read-out: Stability) worked out at 55.2%. In addition, the IC50 in the data set on HepG2 was 15.7 nM; in the data set on HCT-116, 16.6 nM; in the data set with MDA-MB-231, 54.6 nM; in the data set with HeLa, 18.1 nM; in the data set with A549 [4], 9.15 nM. Moreover, the remaining at 1 h in data set [10] came to 85.5%. Besides, the remaining at 0.5 h in data set [11] worked out at 94.3%. The remaining at 2 h in data set [12] was 65.3%.

Consider `COc1ccc(/C=C\c2cc(OC)c(OC)c(OC)c2)cc1OP(=O)([O-])[O-].[Na+].[Na+]` [FOSBRETABULIN DISODIUM], for which the Activity in the data set with A549 [1] turned out to be 984.86 mm3; in the data set on A549 [3], 0.879 g. Moreover, the inhibition in vivo at 30 mg/kg with A549 [2] stood at 52.8%.

For `COc1cc(-c2cc(=O)[nH]c3c(O)c(OC)ccc23)cc([Se]C)c1OC`, the 50% inhibitory concentration (IC50) with HepG2 is 22 nM; with HCT-116, 124 nM; in the data set with MDA-MB-231 it was 69 nM; in the data set on HeLa, 51.7 nM; in the data set with A549 [4] it was 60.7 nM.

`COc1ccc2c(c1O)NC(=O)CN=C2c1ccc(OC)c2c1OC(C)(C)C=C2`: the IC50 amounted to 4590 nM in the data set on HepG2; 207 nM in the data set with HCT-116; 3710 nM in the data set with MDA-MB-231; 1870 nM in the data set with HeLa; 433 nM with A549 [4].
